aDG glyco act: alpha-DG glycosylation activation | actives 0.22% (n = 360,000) | activation, % at 10 µM | Pro5-aDG cells, alpha-DG glycosylation AlphaScreen (IIH6); 0% Pro5, 100% B10-LARGE cell signal | AID 624168;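 active means activation of at least 8% versus controls, or a plate z-score of at least 8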;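 further: Pro5 are CHO cells carrying HIG-tagged alpha-DG that lacks glycosylation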
NR2E3 ag-1: activates human photoreceptor nuclear receptor NR2E3; inhibition of corepressor binding, % at 4.78 µM; AID 2300; actives 0.12% (n = 320,000); GST-NR2E3/biotin-RetCOR TR-FRET, 1536-well; Q9Y5X4;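 active means percent inhibition above the cutoff of mean plus 3 SD of all tested compounds, set per screening campaign, cut at about 20% in these data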
Target sequence (Q9Y5X4 whole entry, looked up): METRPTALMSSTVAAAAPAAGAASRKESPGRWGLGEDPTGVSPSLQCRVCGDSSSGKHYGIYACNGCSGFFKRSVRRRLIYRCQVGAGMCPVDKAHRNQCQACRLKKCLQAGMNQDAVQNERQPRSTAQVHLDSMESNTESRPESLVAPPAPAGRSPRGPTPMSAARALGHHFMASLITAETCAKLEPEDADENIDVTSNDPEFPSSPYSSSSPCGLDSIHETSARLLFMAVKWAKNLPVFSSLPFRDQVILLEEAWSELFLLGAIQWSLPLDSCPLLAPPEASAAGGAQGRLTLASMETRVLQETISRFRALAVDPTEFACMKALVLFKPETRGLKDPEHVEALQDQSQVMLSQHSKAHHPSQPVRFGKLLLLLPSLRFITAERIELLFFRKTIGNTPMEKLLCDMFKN
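Test system – NR2E3–RetCOR corepressor complex · Quantity – NR2E3 fusion 1.35 nM · Buffer or medium – Tris pH 7.5 · Incubation – Compound–protein incubation for 5 h at 4 °C · Technique – TR-FRET, Eu(K)-anti-GST donor, streptavidin-D2 acceptor, ex 340, em 617/671 nm · Evaluation – percent inhibition of 671/617 nm emission ratio versus biotin and DMSO controls · Plate – 1536-well format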
Jurkat NFkB inh: inhibitors of the PMA/ionomycin-induced NF-kB reporter in Jurkat cells; actives 0.53% (n = 330,000); inhibition, % at 4 µM; PMA/ionomycin-induced NF-kB luciferase reporter, luminescence; in the data active means inhibition above about 50%
697 NFkB inh: inhibitors of the PMA/ionomycin-induced NF-kB reporter in 697 B cells | 697 B-cell NF-kB luciferase reporter, 16 h | actives 0.33% (n = 330,000) | inhibition, % at 4 µM; in the data active means inhibition above about 35%
MPTP block: permeability transition pore inhibition. inhibition, % at 10 µM. AID 602449. actives 1.4% (n = 360,000). isolated mouse mitochondria, Ca2+ swelling absorbance, 30 min;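 active means inhibition of 50% or more, scaled per plate between neutral and stimulator controls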
NR2E3 ag-2: agonists of human NR2E3 nuclear receptor. Q9Y5X4. inhibition of corepressor binding, % at 3.98 µM. CHO-S Gal4-NCOR/VP16-NR2E3 two-hybrid, luciferase. actives 0.35% (n = 360,000);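 active means inhibition above the mean of all tested compounds plus 3 SD, cut at about 70% in these data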;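 further: higher means lower luciferase signal from less NR2E3 corepressor binding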
NR2E3 ag confirm: NR2E3 agonism confirmed in two-hybrid assay; actives 51% (n = 2,300); AID 624378; shares compounds with NR2E3 ag-2; CHO-S mammalian two-hybrid NR2E3-NCOR, luciferase luminescence; inhibition, % at 3.98 µM;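 active means average inhibition above a cutoff equal to the mean inhibition of all tested compounds plus one SD, cut at about 70% in these data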
GAL4-VP16 luc: counter-screen for NR2E3 agonists: GAL4-VP16 reporter inhibitors. inhibition, % at 3.98 µM. AID 624379. actives 29% (n = 2,300). shares compounds with NR2E3 ag-2. CHO-S GAL4-VP16 luciferase reporter, luminescence;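 active means mean inhibition above a cutoff equal to the average over all tested compounds plus one standard deviation, cut at about 70% in these data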;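 further: luciferase from a UAS reporter driven by GAL4-VP16 transactivation; higher means less reporter light so more repression of VP16 activity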
MPTP counter: membrane potential counter-screen of mitochondrial pore inhibitors. shares compounds with MPTP block. isolated mitochondria, Rhodamine 123 fluorescence. inhibition, % at 10 µM. actives 78% (n = 5,000); in the data active means inhibition above about 22%
MPTP abs DR: dose response confirmation of mitochondrial permeability transition pore inhibitors; AID 651561; actives 58% (n = 780); shares compounds with MPTP block; isolated mitochondria swelling, absorbance; IC50, µM; in the data active means IC50 below about 20 µM
MPTP cs DR: MPTP inhibitor counter-screen activity, dose response | shares compounds with MPTP block | isolated mitochondria counterscreen, fluorescence read-out | IC50, µM | actives 49% (n = 780); in the data active means IC50 below about 80 µM
Numbers stand for hits; – = inactive; · = no result given. This is a sample that favours compounds with a hit; in the whole collection about 2.4% have one here.

SMILES	aDG glyco act	NR2E3 ag-1	Jurkat NFkB inh	697 NFkB inh	MPTP block	NR2E3 ag-2	NR2E3 ag confirm	GAL4-VP16 luc	MPTP counter	others
COc1ccc(C(=O)N[C@H](C(=O)Nc2nc3ccccc3[nH]2)C(C)C)cc1	–	–	–	–	–	–	·	·	·
COc1ccc(-c2noc(CCC(=O)NCCCN3CCN(c4ccc(F)cc4)CC3)n2)cc1	–	–	–	–	–	–	·	·	·
CN(C)c1ncnc2c1ncn2C1OC(CO)C(O)C1O (stereo unspecified)	–	–	–	–	–	–	·	·	·
Cc1ccc(C)c(NC(=S)N2CCN(c3cccc(C(F)(F)F)c3)CC2)c1	–	–	–	–	–	–	·	·	·
C=Cc1ccc(Cn2nc(-c3ccc(C)cc3)ccc2=O)cc1	–	–	–	–	69	–	87	72	79
Cc1nc(-c2cccc(NC(=O)c3ccc(Br)o3)c2)cs1	–	·	–	–	–	–	·	·	·
O=C(Nc1ccccc1N1CCOCC1)C1CCN(S(=O)(=O)c2cccc(C(F)(F)F)c2)CC1	–	–	–	–	–	–	·	·	·
c1ccc(Nc2nc(NCC3CCCO3)c3ccccc3n2)cc1 (stereo unspecified)	–	–	–	–	–	–	·	·	·
O=C(C1CC1)N1CCC(c2nc(-c3ccc(S(=O)(=O)NCC4CCCO4)cc3)no2)CC1 (stereo unspecified)	–	–	–	–	66	–	–	–	–	MPTP abs DR=–;MPTP cs DR=46
Cc1ccc(NC(=O)C2CCN(S(=O)(=O)c3c(C)noc3/C=C/N(C)C)CC2)cc1	–	–	–	–	–	–	·	·	·
COc1ccccc1CNc1nc(NCc2ccccc2SC)c2sccc2n1	–	·	·	·	85	80	85	–	84
CSc1nc2ccc(NC(=O)CS(=O)(=O)c3ccccc3)cc2s1	–	·	·	·	–	–	·	·	·
Fc1ccc2[nH]c3c(N4CCN(c5ccccc5)CC4)ncnc3c2c1	–	–	–	–	98	80	96	80	112
O=C(NCC(=O)N1CCOCC1)c1ccc(Cl)cc1	–	–	–	–	–	–	·	·	·
COc1ccccc1NC(=O)C1CCCN(S(=O)(=O)c2ccc3c(c2)CC(C)N3C(C)=O)C1 (stereo unspecified)	–	–	–	–	–	–	·	·	·
O=C(NCc1ccc2c(c1)OCO2)Nc1cccc(Cl)c1	–	–	–	–	–	–	·	·	·
CC(=O)c1cccc(NS(=O)(=O)c2ccc(-c3cnc(C4CC4)o3)cc2)c1	–	–	–	–	94	101	95	82	94
Cc1ccccc1CC(=O)N1CCCc2ccccc21	–	–	–	–	–	–	·	·	·
Cc1ccc(OCC(=O)N2N=C(C(F)(F)F)CC2(O)C(C)(C)C)cc1C (stereo unspecified)	–	–	–	–	79	–	–	–	65
COc1cnc(-c2ccccn2)nc1Oc1ccccc1	–	–	–	–	–	–	–	–	·
CCc1ccc(NCc2ccc(OC)c(Cn3ccnc3)c2)cc1	–	–	–	–	–	–	–	–	·
COc1ccc(Cn2cnc3c(N)c(C)c(C)cc32)cc1	–	–	–	–	–	–	·	·	·
CC(C)(C)c1cccc(Cn2nnc3ccccc32)c1O	–	–	–	–	82	–	–	–	97
COc1ccc(CC2(CO)CCN(CC3=Cc4cc(Cl)ccc4OC3)CC2)cc1	13	–	–	–	97	–	96	74	107
COc1ccc(S(=O)(=O)N2CCN(c3ccc(C)cc3C)CC2)cc1OC	–	–	–	–	57	–	74	–	82
SMILES	aDG glyco act	NR2E3 ag-1	Jurkat NFkB inh	697 NFkB inh	MPTP block	NR2E3 ag-2	NR2E3 ag confirm	GAL4-VP16 luc	MPTP counter	others
COc1ccc(NC(=O)C(NS(=O)(=O)c2cccs2)C(C)C)cc1Cl (stereo unspecified)	–	–	–	–	–	–	·	·	·
CCCC(=O)Nc1ccc2nc(SCC(=O)Nc3ccc(N4CCOCC4)c(Cl)c3)sc2c1	–	–	–	–	–	–	·	·	·
Cc1nc2ccc(S(=O)(=O)Nc3cccc(-c4nc5cccnc5s4)c3C)cc2s1	–	–	–	–	98	98	95	86	88
CC1(C)CC(=O)C2=C(C1)c1c(ccc3ccccc13)NC2c1cc([N+](=O)[O-])cc([N+](=O)[O-])c1O (stereo unspecified)	–	–	–	–	73	–	98	–	57
COc1cccc(CN2CCC(n3nccc3NC(=O)CCCc3ccccc3)CC2)c1	–	–	–	–	–	–	·	·	·
OC1(c2cccc(C(F)(F)F)c2)CCN(c2ncnc3c2[nH]c2ccc(F)cc23)CC1	3.7	·	·	·	50	71	91	–	87
Cc1cc(Cn2nnc3ccccc32)c(O)c(C(C)(C)C)c1	–	–	–	–	53	80	–	–	94
O=C1NC(=S)SC1=Cc1ccccc1Cl	–	·	·	·	90	–	79	73	91
Cc1ccc(C)c(NC(=O)c2ccccc2NS(=O)(=O)c2cc([N+](=O)[O-])ccc2C)c1	–	–	–	–	92	85	99	89	58
CC1CCCN(C(=O)c2ccc3c(=O)n(C4CCCC4)c(=S)[nH]c3c2)C1 (stereo unspecified)	–	–	–	–	–	–	·	·	·
COC(=O)c1cc(S(=O)(=O)Nc2ccsc2C(=O)OC)oc1C	–	–	–	–	–	–	·	·	·
O=C(c1cc2sccc2n1Cc1ccc(F)cc1)N1CCN(c2nc3ccccc3s2)CC1	–	–	–	–	90	74	92	–	103
CC(O)CC(=O)OC[C@]12CC[C@H]3[C@@](C)(CC[C@H]4C(C)(C)CCC[C@]34C)[C@@H]1CC(C1=CC(=O)OC1O)O2 (stereo partly specified)	–	·	·	·	–	–	–	–	·
COc1ccc(-c2ocnc2C(=O)NCc2nn(-c3ccccc3)nc2C)cc1	–	–	–	–	98	–	87	72	87
CCOc1ccc(C2(C)NC(=O)N(CCN(C)C)C2=O)cc1 (stereo unspecified)	–	–	–	–	–	–	·	·	·
CCCCOc1ncnc2c1[nH]c1ccc(F)cc12	6.5	–	–	–	95	75	97	73	84
COc1ccc(N2CCN(c3ncnc4c3[nH]c3ccccc34)CC2)cc1	6.2	–	–	–	79	77	95	81	107

From PubChem BioAssay
